Experiments:
A-431 = assay: Antiproliferative activity against human A431 cells after 72 hrs by CCK-8 assay; assay type: functional, cell-based
[1] = Antiproliferative activity against human HCC827 cells after 72 hrs by CCK-8 assay; assay type: functional, cell-based; details: HCC827, 72 h
[2] = target: Epidermal growth factor receptor (Homo sapiens, UniProt P00533); assay: Inhibition of EGFR (unknown origin) using tyrosine 4 as substrate by fluorescence analysis
[3] = target: T1, Prostaglandin G/H synthase 1 (Ovis aries, UniProt P05979); assay: Inhibition of Ovine COX-1 preincubated for 15 mins by fluorescence analysis
T1 sequence (P05979 whole entry): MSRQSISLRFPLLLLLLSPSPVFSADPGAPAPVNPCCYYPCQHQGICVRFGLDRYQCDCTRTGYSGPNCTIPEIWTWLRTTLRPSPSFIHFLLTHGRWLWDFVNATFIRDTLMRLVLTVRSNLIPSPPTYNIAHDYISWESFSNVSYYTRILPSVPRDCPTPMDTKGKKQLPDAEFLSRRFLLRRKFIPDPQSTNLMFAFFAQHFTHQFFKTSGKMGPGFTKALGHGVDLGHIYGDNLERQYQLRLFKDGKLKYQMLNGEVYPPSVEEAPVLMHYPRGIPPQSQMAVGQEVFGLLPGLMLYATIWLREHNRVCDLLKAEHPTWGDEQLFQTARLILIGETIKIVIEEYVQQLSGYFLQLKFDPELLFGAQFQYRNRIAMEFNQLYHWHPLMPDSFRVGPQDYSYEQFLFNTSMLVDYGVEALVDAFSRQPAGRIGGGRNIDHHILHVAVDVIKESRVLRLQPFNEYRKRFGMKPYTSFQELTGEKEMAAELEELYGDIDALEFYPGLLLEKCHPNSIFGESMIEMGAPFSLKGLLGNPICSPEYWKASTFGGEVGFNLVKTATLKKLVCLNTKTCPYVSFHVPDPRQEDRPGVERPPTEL

[4] = Drug level in human HCC827 cells treated with 2-(4-(3-ethynylphenylamino)-6-(2-methoxyethoxy)quinazolin-7-yloxy)ethyl 2-(6-methoxynaphthalen-2-yl)propanoate by LC-MS/MS analysis; assay type: ADME, cell-based
Summary of the method: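 Conjugate added to culture medium (containing active serum) and incubated with HCC827 tumor cells for up to 24 h. Samples taken over time to follow hydrolysis of the conjugate and release of the parent molecules.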

[5] = Homo sapiens, A-431, 72 h, read-out: IC50

Epidermal growth factor receptor, sequence (P00533 whole entry): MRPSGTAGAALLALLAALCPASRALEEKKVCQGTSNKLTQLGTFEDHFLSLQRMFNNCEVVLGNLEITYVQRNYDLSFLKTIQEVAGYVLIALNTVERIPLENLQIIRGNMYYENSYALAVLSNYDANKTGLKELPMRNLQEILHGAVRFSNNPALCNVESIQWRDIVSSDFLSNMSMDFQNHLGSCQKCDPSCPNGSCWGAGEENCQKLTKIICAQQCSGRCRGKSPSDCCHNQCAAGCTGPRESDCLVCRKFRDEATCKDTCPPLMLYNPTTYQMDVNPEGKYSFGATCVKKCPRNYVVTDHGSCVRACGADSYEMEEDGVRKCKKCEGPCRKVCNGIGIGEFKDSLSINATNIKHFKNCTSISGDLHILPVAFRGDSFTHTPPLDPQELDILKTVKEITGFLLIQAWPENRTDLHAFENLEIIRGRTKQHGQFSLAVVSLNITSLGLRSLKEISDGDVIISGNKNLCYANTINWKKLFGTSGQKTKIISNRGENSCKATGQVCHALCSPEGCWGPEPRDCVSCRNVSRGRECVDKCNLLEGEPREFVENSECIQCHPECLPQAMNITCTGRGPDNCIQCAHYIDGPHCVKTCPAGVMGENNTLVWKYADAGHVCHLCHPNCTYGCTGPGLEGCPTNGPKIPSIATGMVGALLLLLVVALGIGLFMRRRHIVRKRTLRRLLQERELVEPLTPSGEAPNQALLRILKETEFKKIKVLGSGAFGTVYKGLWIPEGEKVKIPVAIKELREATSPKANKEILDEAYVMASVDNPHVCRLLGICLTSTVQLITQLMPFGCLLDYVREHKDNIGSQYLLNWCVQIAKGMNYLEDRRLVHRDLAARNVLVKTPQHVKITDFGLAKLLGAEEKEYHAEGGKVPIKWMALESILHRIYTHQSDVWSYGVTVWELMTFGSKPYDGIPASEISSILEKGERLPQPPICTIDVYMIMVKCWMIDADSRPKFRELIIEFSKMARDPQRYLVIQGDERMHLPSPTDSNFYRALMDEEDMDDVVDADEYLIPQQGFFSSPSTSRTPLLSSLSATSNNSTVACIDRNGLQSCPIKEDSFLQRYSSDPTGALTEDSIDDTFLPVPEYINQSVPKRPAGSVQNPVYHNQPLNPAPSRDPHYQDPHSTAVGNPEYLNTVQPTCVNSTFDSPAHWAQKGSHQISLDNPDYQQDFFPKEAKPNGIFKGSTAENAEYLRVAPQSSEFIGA

C#Cc1cccc(Nc2ncnc3cc(OCCOC)c(OCCOC(=O)C(C)c4ccc5cc(OC)ccc5c4)cc23)c1 (stereo not drawn)
IC50 (A-431; [5]): 5000 nM | IC50 [1]: 500 nM

C#Cc1cccc(Nc2ncnc3cc(OCCOC(=O)C(C)c4cccc(C(=O)c5ccccc5)c4)c(OCCOC(=O)C(C)c4cccc(C(=O)c5ccccc5)c4)cc23)c1 (stereo not drawn)
IC50 (A-431; [5]): > 10000 nM | IC50 [1]: 2100 nM

C#Cc1cccc(Nc2ncnc3cc(OCCOC(=O)c4ccc(C(=O)Nc5ccc6c(c5)C(C)(C)CCC6(C)C)cc4)c(OCCOC)cc23)c1
IC50 (A-431; [5]): > 10000 nM | IC50 [1]: 200 nM | IC50 [2]: 32 nM | IC50 [3]: > 10000 nM

C#Cc1cccc(Nc2ncnc3cc(OCCOC(=O)C(C)c4ccc5cc(OC)ccc5c4)c(OCCOC(=O)C(C)c4ccc5cc(OC)ccc5c4)cc23)c1 (stereo not drawn)
IC50 (A-431; a-431): Not Active | IC50 [1]: 2300 nM | IC50 [2]: 390 nM | IC50 [3]: > 10000 nM

C#Cc1cccc(Nc2ncnc3cc(OCCOC(=O)Cc4c(C)n(C(=O)c5ccc(Cl)cc5)c5ccc(OC)cc45)c(OCCOC)cc23)c1
IC50 (A-431; [5]): > 10000 nM | IC50 [1]: 900 nM | IC50 [2]: 27 nM | IC50 [3]: 11300 nM

C#Cc1cccc(Nc2ncnc3cc(OCCOC(=O)C(C)c4ccc(CC(C)C)cc4)c(OCCOC(=O)C(C)c4ccc(CC(C)C)cc4)cc23)c1 (stereo not drawn)
IC50 (A-431; a-431): Not Active | IC50 [1]: 16500 nM | IC50 [2]: > 10000 nM | IC50 [3]: > 10000 nM

COc1ccc2c(c1)c(CC(=O)O)c(C)n2C(=O)c1ccc(Cl)cc1 [INDOMETHACIN]
IC50 [2]: > 10000 nM

C#Cc1cccc(Nc2ncnc3cc(OCCOC(=O)CC4=C(C)/C(=C/c5ccc([S+](C)[O-])cc5)c5ccc(F)cc54)c(OCCOC(=O)CC4=C(C)/C(=C/c5ccc([S+](C)[O-])cc5)c5ccc(F)cc54)cc23)c1 (stereo not drawn)
IC50 (A-431; [5]): > 10000 nM | IC50 [1]: 3500 nM | IC50 [2]: 27 nM | IC50 [3]: > 10000 nM

CC1=C(CC(=O)O)c2cc(F)ccc2/C1=C\c1ccc([S+](C)[O-])cc1 (stereo not drawn)
IC50 [2]: > 10000 nM | IC50 [3]: 16000 nM

C#Cc1cccc(Nc2ncnc3cc(OCCOC)c(OCCOC(=O)C(C)c4cccc(C(=O)c5ccccc5)c4)cc23)c1 (stereo not drawn)
IC50 (A-431; [5]): 1700 nM | IC50 [1]: 300 nM

C#Cc1cccc(Nc2ncnc3cc(OCCOC(=O)c4ccc(C(=O)Nc5ccc6c(c5)C(C)(C)CCC6(C)C)cc4)c(OCCOC(=O)c4ccc(C(=O)Nc5ccc6c(c5)C(C)(C)CCC6(C)C)cc4)cc23)c1
IC50 (A-431; a-431): Not Active | IC50 [1]: > 10000 nM | IC50 [2]: 880 nM | IC50 [3]: > 10000 nM

C#Cc1cccc(Nc2ncnc3cc(OCCOC(=O)C(C)c4ccc(CC(C)C)cc4)c(OCCOC)cc23)c1 (stereo not drawn)
IC50 (A-431; [5]): 2200 nM | IC50 [1]: 400 nM | IC50 [2]: 9 nM | IC50 [3]: 44700 nM

C#Cc1cccc(Nc2ncnc3cc(OCCOC)c(OCCOC(=O)c4ccccc4OC(C)=O)cc23)c1
IC50 (A-431; [5]): > 10000 nM | IC50 [1]: 100 nM

C#Cc1cccc(Nc2ncnc3cc(OCCOC(=O)c4ccccc4OC(C)=O)c(OCCOC(=O)c4ccccc4OC(C)=O)cc23)c1
IC50 (A-431; [5]): > 10000 nM | IC50 [1]: 900 nM | IC50 [2]: 34 nM | IC50 [3]: 39600 nM

C#Cc1cccc(Nc2ncnc3cc(OCCO)c(OCCOC)cc23)c1
IC50 (A-431; [5]): 1270 nM | IC50 [1]: 14 nM | IC50 [2]: 1 nM | Drug metabolism [4]: metabolite_detected | IC50 [3]: > 10000 nM

CC(C(=O)O)c1cccc(C(=O)c2ccccc2)c1 (stereo not drawn) [KETOPROFEN]
IC50 [2]: > 10000 nM | IC50 [3]: 67 nM

C#Cc1cccc(Nc2ncnc3cc(OCCOC(=O)c4ccccc4OC(C)=O)c(OCCOC)cc23)c1
IC50 (A-431; [5]): 1800 nM | IC50 [1]: 100 nM | IC50 [2]: 5 nM | IC50 [3]: > 10000 nM

CC(C)Cc1ccc(C(C)C(=O)O)cc1 (stereo not drawn) [IBUPROFEN]
IC50 [2]: > 10000 nM

C#Cc1cccc(Nc2ncnc3cc(OCCOC)c(OCCOC)cc23)c1 [ERLOTINIB]
IC50 [3]: > 10000 nM

C#Cc1cccc(Nc2ncnc3cc(OCCOC(=O)CC4=C(C)/C(=C\c5ccc([S+](C)[O-])cc5)c5ccc(F)cc54)c(OCCOC)cc23)c1 (stereo not drawn)
IC50 (A-431; [5]): 5400 nM | IC50 [1]: 300 nM | IC50 [2]: 31 nM | IC50 [3]: > 10000 nM

CC(=O)Oc1ccccc1C(=O)O [ASPIRIN]
IC50 [2]: > 10000 nM

C#Cc1cccc(Nc2ncnc3cc(OCCOC)c(OCCOC(=O)Cc4c(C)n(C(=O)c5ccc(Cl)cc5)c5ccc(OC)cc45)cc23)c1
IC50 (A-431; [5]): > 10000 nM | IC50 [1]: 1200 nM

COc1ccc2cc(C(C)C(=O)O)ccc2c1 (racemic)
IC50 [2]: > 10000 nM | Drug metabolism [4]: metabolite_detected

C#Cc1cccc(Nc2ncnc3cc(OCCOC)c(OCCOC(=O)CC4=C(C)/C(=C\c5ccc([S+](C)[O-])cc5)c5ccc(F)cc54)cc23)c1 (stereo not drawn)
IC50 (A-431; [5]): 4800 nM | IC50 [1]: 400 nM

C#Cc1cccc(Nc2ncnc3cc(OCCOC)c(OCCOC(=O)C(C)c4ccc(CC(C)C)cc4)cc23)c1 (stereo not drawn)
IC50 (A-431; [5]): > 10000 nM | IC50 [1]: > 10000 nM

C#Cc1cccc(Nc2ncnc3cc(OCCOC(=O)Cc4c(C)n(C(=O)c5ccc(Cl)cc5)c5ccc(OC)cc45)c(OCCOC(=O)Cc4c(C)n(C(=O)c5ccc(Cl)cc5)c5ccc(OC)cc45)cc23)c1
IC50 (A-431; [5]): > 10000 nM | IC50 [1]: 1600 nM | IC50 [2]: 33 nM | IC50 [3]: 31400 nM
